# Measurements: PubChem BioAssay
# The source made the active and inactive calls.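 How the source made its calls, unless noted: active means viability at or under a set limit in both replicates, limit being median viability minus 3 SD (cut at about 48% in these data, passing the limit was not always enough); inconclusive means at or under the limit in just one replicate; inactive means at or above the limit in both replicates.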
# Legend:
# [1] = reducers of endogenous Her2 protein level, primary screen, SKBR3 breast tumor cells, AlphaScreen, ATP viability (AID 461;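 active means Her2 level under about 52% in both replicate screens, with viability over 70% of control, limit read from the data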;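 on Her2 level: lower value means less Her2 protein in the cells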;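 on viability: percent of carrier control wells set as 100% viability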); conditions: 18-24 h, measured here: SKBR3 viability, ATP luminescence, at 10 µM
# [2] = target: Receptor tyrosine-protein kinase erbB-2 (Homo sapiens) (UniProt P04626); assay: as above; conditions: 18-24 h, at 10 µM, stronger effect = lower value
# Chain of Receptor tyrosine-protein kinase erbB-2 (Homo sapiens) (P04626 whole entry, looked up): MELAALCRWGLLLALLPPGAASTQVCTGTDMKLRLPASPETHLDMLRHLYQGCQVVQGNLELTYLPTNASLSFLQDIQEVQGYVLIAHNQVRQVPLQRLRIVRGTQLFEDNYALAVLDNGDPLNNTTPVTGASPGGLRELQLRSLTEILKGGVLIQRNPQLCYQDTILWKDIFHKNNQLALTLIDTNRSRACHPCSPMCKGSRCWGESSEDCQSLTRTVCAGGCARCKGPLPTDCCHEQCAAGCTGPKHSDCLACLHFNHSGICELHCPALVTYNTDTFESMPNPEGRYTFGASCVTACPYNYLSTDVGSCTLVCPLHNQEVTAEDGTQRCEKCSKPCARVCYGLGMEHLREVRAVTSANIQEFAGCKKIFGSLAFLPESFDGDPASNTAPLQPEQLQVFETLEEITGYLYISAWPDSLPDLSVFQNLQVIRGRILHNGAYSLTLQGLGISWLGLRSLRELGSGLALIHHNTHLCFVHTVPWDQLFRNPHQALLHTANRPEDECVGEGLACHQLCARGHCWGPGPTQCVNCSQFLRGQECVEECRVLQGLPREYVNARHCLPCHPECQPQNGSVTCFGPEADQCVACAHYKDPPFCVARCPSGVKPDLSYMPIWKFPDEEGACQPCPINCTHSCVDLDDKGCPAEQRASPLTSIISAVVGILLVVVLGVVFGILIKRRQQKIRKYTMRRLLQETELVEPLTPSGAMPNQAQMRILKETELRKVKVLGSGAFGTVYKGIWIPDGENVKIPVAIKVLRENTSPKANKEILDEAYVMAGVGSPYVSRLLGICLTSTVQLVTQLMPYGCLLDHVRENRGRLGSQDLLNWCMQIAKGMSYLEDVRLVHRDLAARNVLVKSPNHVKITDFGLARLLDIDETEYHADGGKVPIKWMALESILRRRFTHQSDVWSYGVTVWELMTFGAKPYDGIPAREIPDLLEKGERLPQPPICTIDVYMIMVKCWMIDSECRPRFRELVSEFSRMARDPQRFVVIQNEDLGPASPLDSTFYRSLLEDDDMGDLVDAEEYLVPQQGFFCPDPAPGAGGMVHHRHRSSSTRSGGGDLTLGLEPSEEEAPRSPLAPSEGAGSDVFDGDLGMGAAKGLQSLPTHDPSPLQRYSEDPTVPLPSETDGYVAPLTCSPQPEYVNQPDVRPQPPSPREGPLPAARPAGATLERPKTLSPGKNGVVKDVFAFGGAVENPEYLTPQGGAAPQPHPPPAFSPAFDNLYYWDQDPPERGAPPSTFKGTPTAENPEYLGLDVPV
# [3] = SK-BR-3 cell growth inhibitors, pilot screen, 24 h, human (AID 572;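 active means viability at or below 10% of carrier control in both of two separate runs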;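 further: compound exposure lasted between 18 and 24 h rather than exactly 24 h; 100% = carrier-treated control wells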); conditions: SK-BR-3 viability, CellTiter-Glo luminescence, at 10 µM, stronger effect = lower value
# [4] = HUVEC growth inhibition – cell-based, human, primary screen (AID 575;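 active means viability at or below 30% in both replicate assays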;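 further: 100% = median of untreated cell wells with 0.1% DMSO on each plate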); conditions: HUVEC proliferation, CellTiter-Glo luminescence, 72 h; at 10 µM; stronger effect = lower value
# Outline: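 Assay system: primary human umbilical vein endothelial cells / Buffer or medium: endothelial basal medium with 2% FBS plus growth supplements / Compound dosing: one dose, 10 µM final, 0.1% DMSO / Timing: 72 h treatment at 37 °C / Signal: CTG luminescence / Benchmarks: 32 DMSO-only cell-control wells (high), 32 MePR drug-control wells (low) per plate / Plate: collagen-coated 384-well format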
# [5] = growth inhibitors of H69AR lung tumor, primary screen, human, duplicate replicates (AID 580); conditions: H69AR lung tumor cells viability, ATP luminescence, 72 h; at 10 µM; stronger effect = lower value;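 further: 100% = mean luminescence of untreated wells and 0% = no signal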
# [6] = reversal of MRP1-mediated doxorubicin resistance, pilot screen, H69AR cells, doxorubicin co-treatment (AID 601;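 active means viability loss from added drug above about 55%, and viability with drug at most 40%, in both replicates, limit read from the data, passing the limit was not always enough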); conditions: CellTiter-Glo, 72 h, at 10 µM; for differential viability (reversal): stronger effect = higher value
# [7] = 384-well plate pilot, post-Golgi transport modulator project, inhibition of yeast transport mutant growth (AID 636; in the data active means inhibition above about 31%); conditions: absorbance 615 nm, about 18 h, stronger effect = higher value
# [8] = growth suppression of yeast trafficking mutant, preliminary HTS, modulators of trafficking downstream of Golgi apparatus project, 1536-format plate, OD 615 nm (AID 637; in the data active means inhibition above about 30%); conditions: yeast transport mutant growth, absorbance 615 nm, 18 h; stronger effect = higher value
# [9] = H69AR cells + 2 uM doxorubicin, measured here: viability with 2 uM doxorubicin, stronger effect = lower value
# [10] = H69AR cells, compound alone cytotoxicity
SMILES,viability [1],Her2 level [2],viability [3],viability [4],viability [5],differential viability (reversal) ([6]; H69AR cells + 2 uM doxorubicin),"viability [6, 9]","viability [6, 10]",inhibition [7],inhibition [8]
c1ccc(-c2cc3c(nn2)CCc2nonc2-3)cc1,98.5%,102% (inactive),98.5% (inactive),117% (inactive),97.8% (inactive),-9.73% (inactive),108%,97.8%,0% (inactive),4.26% (inactive)
CCOC(=O)N1CCC(N2CC34C=CC(O3)C(C(=O)O)C4C2=O)CC1 (stereo not given),102%,99.5% (inactive),102% (inactive),92.4% (inactive),100% (inactive),18.3% (inactive),81.8%,100%,-3.73% (inactive),-4.26% (inactive)
COc1cc(-c2nnc(SCC(=O)c3cc(C)n(CC4CCCO4)c3C)o2)cc(OC)c1OC (stereo not given),104%,66.5% (inactive),104% (inactive),76.4% (inactive),77.5% (inactive),-2% (inactive),79.5%,77.5%,-5.95% (inactive),-4.83% (inactive)
Cc1ccc(Cl)cc1N1CCN(C(=O)C2CCCN(S(=O)(=O)c3cnc[nH]3)C2)CC1 (stereo not given),86.5%,99.5% (inactive),86.5% (inactive),69.8% (inactive),83.8% (inactive),5.75% (inactive),78%,83.8%,-2.93% (inactive),-2.62% (inactive)
Cc1c(C(=O)N2CCCC2)sc(NC(=O)c2cccs2)c1C#N,106%,91.5% (inactive),106% (inactive),98.1% (inactive),89.9% (inactive),-0.35% (inactive),90.2%,89.9%,-3.6% (inactive),-5.81% (inactive)
O=C1COc2ccc(C(=O)NCc3ccco3)cc2N1,95.5%,86% (inactive),95.5% (inactive),105% (inactive),104% (inactive),7.71% (inactive),96.1%,104%,-2.11% (inactive),-7.26% (inactive)
COc1ccc(OC(C)C(=O)N2CC(C)OC(C)C2)cc1 (stereo not given),100%,102% (inactive),100% (inactive),97.3% (inactive),100% (inactive),-1.02% (inactive),101%,100%,-5% (inactive),0.16% (inactive)
CCOC(=O)CSc1nc2ccccc2c(=O)n1CCN1CCOCC1,92.5%,87.5% (inactive),92.5% (inactive),87.6% (inactive),95.4% (inactive),11% (inactive),84.4%,95.4%,0% (inactive),-6.19% (inactive)
COc1ccccc1OCC(=O)NCC1CCCCC1,94.5%,114% (inactive),94.5% (inactive),93.2% (inactive),109% (inactive),23.4% (inactive),85.2%,109%,-3.29% (inactive),-9.33% (inactive)
CC(C)=CCCC(C)NC(=O)NC1CCCCC1 (stereo not given),91%,94% (inactive),91% (inactive),106% (inactive),107% (inactive),18% (inactive),88.6%,107%,-5.33% (inactive),2.74% (inactive)
CCC(C)(C)n1nnnc1C(c1ccncc1)N1CCN(c2cccc(OC)c2)CC1 (stereo not given),77.5%,82.5% (inactive),77.5% (inactive),91.9% (inactive),85.3% (inactive),-0.525% (inactive),85.8%,85.3%,-2.67% (inactive),4.26% (inactive)
Cn1c(SCC(N)=O)nnc1C1CCN(C(=O)NCc2ccccc2)CC1,88%,103% (inactive),88% (inactive),93.6% (inactive),88.3% (inactive),0.425% (inactive),87.8%,88.3%,-3.55% (inactive),-9.5% (inactive)
S=c1[nH]nc(-c2ccco2)n1-c1cccc2ccccc12,102%,98.5% (inactive),102% (inactive),78.5% (inactive),96.9% (inactive),3.69% (inactive),93.2%,96.9%,-0.54% (inactive),14.6% (inactive)
CCOC(=O)C1CCN(Cc2c(O)ccc3ccccc23)CC1,126%,115% (inactive),126% (inactive),83.6% (inactive),98.2% (inactive),5.58% (inactive),92.6%,98.2%,-7.67% (inactive),5.4% (inactive)
CCOC(=O)C1CCCN(CCCc2ccccc2)C1 (stereo not given),104%,91% (inactive),104% (inactive),105% (inactive),90.8% (inactive),3.21% (inactive),87.6%,90.8%,-5.47% (inactive),-1.9% (inactive)
COc1ccc2[nH]c(=O)c(CN(Cc3cccs3)S(=O)(=O)c3cccc4nsnc34)cc2c1,96.5%,80% (inactive),96.5% (inactive),59.2% (inactive),5.33% (active),-0.125% (inactive),5.45%,5.33%,-6.44% (inactive),1.43% (inactive)
CCOC(=O)c1ccc(COC(=O)CCc2nc3ccccc3[nH]c2=O)o1,92%,96.5% (inactive),92% (inactive),100% (inactive),92.1% (inactive),-4.18% (inactive),96.2%,92.1%,-1.32% (inactive),5.08% (inactive)
COc1ccc(OC)c(S(=O)(=O)Nc2ccc(C(N)=O)cc2)c1,98.5%,91% (inactive),98.5% (inactive),110% (inactive),94% (inactive),5.67% (inactive),88.4%,94%,-4.61% (inactive),-2.3% (inactive)
O=C(O)C1CCCCC1C(=O)NCCc1ccccc1 (stereo not given),87.5%,104% (inactive),87.5% (inactive),103% (inactive),99.2% (inactive),7.15% (inactive),92%,99.2%,0.55% (inactive),10.3% (inactive)
COc1ccc(C(c2nnnn2C2CCCC2)N2CCN(C3CCCC3)CC2)cc1OC (stereo not given),89.5%,84% (inactive),89.5% (inactive),84.7% (inactive),106% (inactive),28.3% (inactive),77.7%,106%,-7.26% (inactive),-2.22% (inactive)
COc1ccc(CCNC(=O)c2ccncc2)cc1OC,107%,110% (inactive),107% (inactive),96.3% (inactive),97.5% (inactive),12.2% (inactive),85.3%,97.5%,-6.27% (inactive),-3.71% (inactive)
Cc1occc1-c1nnc(SCC(=O)c2ccc(F)cc2)n1Cc1ccco1,77.5%,82% (inactive),77.5% (inactive),84.1% (inactive),85.3% (inactive),3.13% (inactive),82.2%,85.3%,-1.33% (inactive),-0.16% (inactive)
CCCCOc1ccccc1C(=O)NCCCC(=O)O,92.5%,80.5% (inactive),92.5% (inactive),95.4% (inactive),87.1% (inactive),7.52% (inactive),79.6%,87.1%,-4.08% (inactive),-0.55% (inactive)
Cc1nc(C)c(C(=O)Nc2ccc(C)c(F)c2)o1,92%,80% (inactive),92% (inactive),117% (inactive),94.8% (inactive),15.5% (inactive),79.3%,94.8%,-5.54% (inactive),1% (inactive)
CC(C)(O)C1=NOC(c2ccccc2)C1 (stereo not given),98%,108% (inactive),98% (inactive),76.2% (inactive),71.1% (inactive),-14.7% (inactive),85.8%,71.1%,-2.57% (inactive),1.31% (inactive)
CCCS(=O)(=O)NCCc1cc2cc(C)c(C)cc2[nH]c1=O,106%,90% (inactive),106% (inactive),101% (inactive),96.3% (inactive),8.55% (inactive),87.7%,96.3%,-8.22% (inactive),-0.63% (inactive)
Cc1ccc(NC(=O)c2ccc(NS(=O)(=O)c3c(C)noc3C)cc2)cc1C,97%,81.5% (inactive),97% (inactive),84.1% (inactive),95% (inactive),11.6% (inactive),83.4%,95%,-2.24% (inactive),-4.55% (inactive)
COc1ccc(NC(=O)CN2CCCCC2)cc1,108%,108% (inactive),108% (inactive),90.2% (inactive),88.2% (inactive),5.94% (inactive),82.3%,88.2%,-5.58% (inactive),-10% (inactive)
